Each block holds one molecule with its values, some of them ahead of it. Ends that are not written are not given here.
What was measured:
[1] = biological target: T1, I-A^u (Mus musculus, UniProt P06344+P14438); conditions: for Copy/cell: peptides eluted from I-A^u, T cell–depleted B10.PL splenocytes, MBP 95 μg/ml, 16 h, 37°C, based on copy number/cell of MBPAc1-18, determined by comparison to angiotensin control; for times more detected than MBP125–135 peptides: eluted from I-A^u, MBP-pulsed splenocytes
T1 sequence (P14438 1-227): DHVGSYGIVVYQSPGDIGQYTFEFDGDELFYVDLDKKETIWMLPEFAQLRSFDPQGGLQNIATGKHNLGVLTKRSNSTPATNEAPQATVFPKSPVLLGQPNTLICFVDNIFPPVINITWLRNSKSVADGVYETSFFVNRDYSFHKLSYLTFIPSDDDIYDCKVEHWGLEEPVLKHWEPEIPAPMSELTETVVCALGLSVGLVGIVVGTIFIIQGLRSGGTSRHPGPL
T1 sequence (P06344 28-263): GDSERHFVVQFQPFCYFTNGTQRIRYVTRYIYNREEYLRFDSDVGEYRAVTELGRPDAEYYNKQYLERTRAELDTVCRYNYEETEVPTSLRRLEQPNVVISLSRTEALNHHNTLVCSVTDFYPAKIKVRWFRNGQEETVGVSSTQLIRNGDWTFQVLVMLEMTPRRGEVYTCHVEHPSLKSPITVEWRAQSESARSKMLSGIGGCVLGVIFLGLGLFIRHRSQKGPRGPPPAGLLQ
Method in brief: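 Spleen cells depleted of T cells (2 × 10^6 cells/ml in RPMI) were incubated 16 h at 37°C with MBP (95 μg/ml). I-Au was captured with anti-I-Au antibody on Protein A beads. Peptides were eluted in 10% acetic acid through a 10 kD filter. About 6 × 10^6 cell equivalents were spiked with 2 fmol angiotensin I and run on C18 gradient LC into FT-ICR MS. Amounts were normalized to the angiotensin standard, and identity was confirmed by CAD MS/MS and coelution with synthetic peptide.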

[2] = biological target: T1, I-A^u; conditions: cited from earlier work
[3] = tested on: T cells from MBP-primed mice; conditions: synthetic peptides; cited from earlier work
[4] = biological target: Detergent soluble I-A^u (mouse); test: dissociation kinetics of fluorescein-labelled peptide
[5] = tested on: MBPAc1–11-specific TCR Tg T cells; assay type: cell-based, mouse; conditions: 50 uM peptide; fixed splenocytes; two TCR Tg lines
Method in brief: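 T cells from MBPAc1–11 TCR transgenic mice were purified with anti-Vα2.3 or anti-Vβ8.1/8.2 and sorted free of I-Au+ cells. They were plated at 2 × 10^5/well in complete RPMI with 50 uM peptide or 95 μg/ml MBP. APCs were 10^6 splenocytes per well, either irradiated live or fixed in 0.1% paraformaldehyde for 5 min at room temperature. Cultures ran 48 h, were pulsed with [3H]-thymidine and harvested 18 h later.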

[6] = biological target: T1, I-A^u; test: Dissociation of fluorescein-labeled MBP peptides from soluble I-A^u; assay type: binding; conditions: for dissociation kinetics (in words): fluorescein-labeled peptide, soluble I-A^u, 1 h at 37°C, Fig. 2
[7] = by competition for I-A^u binding; cited from earlier work
[8] = tested on: MBP-specific T cells; conditions: B10.PL MBP-deficient shiverer (MBP^−/−) mice; cited from earlier work
[9] = biphasic dissociation, 1 h incubation at 37°C, pH 5.3, HPSEC fluorescence
[10] = incubation with I-A^u for 1 h at 37°C

Copy/cell [1]: 3.4 copy/cell
Molecule: 120-137: MBP peptide from the MBP121–150 region eluted from I-A^u (IQEDPTAASGGLDVMASQ; UniProt P04370 120-137, looked up, fragment)

Copy/cell [1]: 9.2 copy/cell
Molecule: 123-136: MBP peptide from the MBP121–150 region eluted from I-A^u (DPTAASGGLDVMAS; UniProt P04370 123-136, looked up, fragment)

Copy/cell [1]: 9.2 copy/cell
Molecule: 124-137: MBP peptide from the MBP121–150 region eluted from I-A^u (PTAASGGLDVMASQ; UniProt P04370 124-137, looked up, fragment)

Copy/cell [1]: 18.1 copy/cell
Molecule: Ac1-16: N-acetylated NH2-terminal MBP peptide eluted from I-A^u (Ac-MGNHSGKRELSAEKAS; UniProt P04370 1-16, looked up, fragment)

Copy/cell [1]: 6.7 copy/cell
Molecule: Ac1-19: N-acetylated NH2-terminal MBP peptide eluted from I-A^u

Copy/cell [1]: 24.4 copy/cell
Molecule: Ac1-20: N-acetylated NH2-terminal MBP peptide eluted from I-A^u (Ac-MGNHSGKRELSAEKASKDGE; UniProt P04370 1-20, looked up, fragment)

Copy/cell [1]: 5.7 copy/cell
Molecule: Ac1-22: N-acetylated NH2-terminal MBP peptide eluted from I-A^u (Ac-MGNHSGKRELSAEKASKDGEIH; UniProt P04370 1-22, looked up, fragment)

Molecule: MBP125–135: synthetic peptide; core epitope within MBP121–150 (TAASGGLDVMA; UniProt P04370 125-135, looked up, fragment)
affinity for I-A^u (in words) [2]: high affinity for I-A^u | stimulation of T cells from MBP-primed mice [3]: stimulated T cells from MBP-primed mice

Molecule: MBP136–146: synthetic peptide; epitope within MBP121–150 (SQKRPSQRSKY; UniProt P04370 136-146, looked up, fragment)
affinity for I-A^u (in words) [2]: high affinity for I-A^u | stimulation of T cells from MBP-primed mice [3]: stimulated T cells from MBP-primed mice

dissociation half-life (t1/2) [4]: 0.5 h
Molecule: MBPAc1–11 (synthetic, fluorescein-labelled) (peptide)

dissociation kinetics (in words) [6]: monophasic fast dissociation
Molecule: MBPAc1–11: N-acetylated NH2-terminal MBP epitope, low affinity I-A^u register (Ac-MGNHSGKRELS; UniProt P04370 1-11, looked up, fragment)
T cell response on fixed APCs (in words) [5]: responded well | binding to I-A^u (in words) [2]: binds I-A^u poorly

times more detected than MBP125–135 peptides [1]: ~20 times
Molecule: MBPAc1–17: N-acetylated NH2-terminal MBP peptide eluted from I-A^u

dissociation half-life, fast phase (t1/2fast) [4]: 3.7 h | dissociation half-life, slow phase (t1/2slow) [4]: 117 h | percent of bound peptide in long-lived complexes [4]: 62% | percent of bound peptide in short-lived complexes [4]: 38% | percent of bound peptide in the long phase [4]: 77%
Molecule: MBPAc1–18 (synthetic, fluorescein-labelled) (peptide)

times more detected than MBP125–135 peptides [1]: ~20 times | Copy/cell [1]: 622.0 copy/cell | t1/2fast (rapid-dissociation phase) [6, 9]: 3.7 h | t1/2slow (slow phase) [6, 9]: 117 h | dissociation kinetics (in words) [6]: biphasic kinetics | peptide bound in long-lived complexes (slow phase) [6, 10]: ~62% | peptide bound in short-lived complexes (faster phase) [6, 10]: ~38% | peptide bound in the long phase ([6]; incubation with I-A^u for 16 h, unpublished data): 77%
Molecule: MBPAc1–18: N-acetylated NH2-terminal MBP peptide containing both the MBPAc1–11 and MBP5–16 registers
T cell response on fixed APCs (in words) [5]: respond well

Molecule: MBPAc9–20: MBP peptide (rat) of earlier work (ref 17) (Ac-RHGSKYLATAST; UniProt P02688 10-21, looked up, fragment)
inhibition of EAE [7]: inhibited EAE induced by immunization with rat MBPAc1–11

Molecule: rat MBPAc5–20: rat MBP peptide of earlier work (ref 17)
inhibition of EAE [7]: inhibited EAE induced by immunization with rat MBPAc1–11

B1: myelin basic protein (protein, UniProt P04370 1-250, looked up)
Myelin basic protein: MGNHSGKRELSAEKASKDGEIHRGEAGKKRSVGKLSQTASEDSDVFGEADAIQNNGTSAEDTAVTDSKHTADPKNNWQGAHPADPGNRPHLIRLFSRDAPGREDNTFKDRPSESDELQTIQEDPTAASGGLDVMASQKRPSQRSKYLATASTMDHARHGFLPRHRDTGILDSIGRFFSGDRGAPKRGSGKDSHTRTTHYGSLPQKSQHGRTQDENPVVHFFKNIVTPRTPPPSQGKGGRDSRSGSPMARR
T cell response after immunization [8]: strong T cell responses directed toward MBP121–150
